10 compounds from ChEMBL document CHEMBL5038600, “Discovery of M-1121 as an Orally Active Covalent Inhibitor of Menin-MLL Interaction Capable of Achieving Complete and Long-Lasting Tumor Regression” (J Med Chem, 2021) can be followed below.

As usually defined, the IC50 is the midpoint of a concentration-inhibition curve.

Data set [1] can be described thus: Plasma concentration in mouse at 25 mg/kg, po measured after 3 hrs. It is filed as ADME, organism-based. In outline: (§1)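 Mice given a single oral dose of 25 mg/kg; plasma concentrations sampled at 1, 3 and 6 h post-dose.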
The nature of data set [2]: Plasma concentration in mouse at 25 mg/kg, po measured after 1 hr. It is filed as ADME, organism-based. The procedure, abridged:
as §1

The nature of data set [3]: Plasma concentration in mouse at 25 mg/kg, po measured after 6 hrs. The format is ADME, organism-based. In outline:
as §1

Data set [4] concerns the target T1, Menin (Homo sapiens) (UniProt O00255).
T1 sequence (whole entry): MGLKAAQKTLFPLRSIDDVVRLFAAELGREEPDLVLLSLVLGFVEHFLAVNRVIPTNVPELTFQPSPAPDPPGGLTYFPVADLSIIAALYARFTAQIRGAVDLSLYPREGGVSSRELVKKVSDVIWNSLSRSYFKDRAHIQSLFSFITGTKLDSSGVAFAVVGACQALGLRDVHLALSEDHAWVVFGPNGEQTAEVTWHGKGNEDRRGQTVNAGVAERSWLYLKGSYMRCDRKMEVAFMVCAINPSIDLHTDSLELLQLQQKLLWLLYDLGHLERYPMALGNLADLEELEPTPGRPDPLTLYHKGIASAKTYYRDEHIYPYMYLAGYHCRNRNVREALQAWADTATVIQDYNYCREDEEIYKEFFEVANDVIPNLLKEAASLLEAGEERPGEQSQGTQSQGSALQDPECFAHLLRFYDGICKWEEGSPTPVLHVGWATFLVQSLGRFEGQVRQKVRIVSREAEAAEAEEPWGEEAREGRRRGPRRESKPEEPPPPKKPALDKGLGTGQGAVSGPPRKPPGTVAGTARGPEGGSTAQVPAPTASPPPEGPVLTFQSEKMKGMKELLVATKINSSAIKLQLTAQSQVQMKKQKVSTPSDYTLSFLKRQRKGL
In words: Binding affinity to recombinant human menin protein assessed as covalent complex formation incubated for 10 mins by LC/MS analysis. Also noted: concentration or dose not given beside the values.

The target of data set [5] is T1, Menin (Homo sapiens). Nature of the data set: Binding affinity to recombinant human menin protein assessed as covalent complex formation incubated for 1 hrs by LC/MS analysis. Details: concentration or dose not given beside the values. The procedure, abridged:
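Menin (25 mg/mL in 25 mM Tris pH 8.0, 150 mM NaCl, 5 mM DTT) incubated with compound at a 1:1.2 protein:compound molar ratio for 1 h or overnight at 4 °C. Diluted to 1 mg/mL, then reverse-phase C4 LC with a 5–100% MeCN/0.2% formic acid gradient and Q-TOF mass spectrometry to detect the covalent adduct.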

The target of data set [6] is T1, Menin (Homo sapiens). In words: Binding affinity to recombinant human menin protein assessed as covalent complex formation incubated for 30 mins by LC/MS analysis. Also noted: concentration or dose not given beside the values.
Data set [7] deals with MV4-11. In words: Anti-proliferative activity against human MV4-11 cells harboring MLL/AF4 fusion protein assessed as cell growth inhibition measured after 4 days by Cell Titre Glo Luminescent Cell viability assay. It is filed as functional, cell-based. The note with it: MV4-11, 96 h.
Data set [8] has as its target T2, Menin (Homo sapiens, UniProt O00255).
T2 sequence (O00255 whole entry): T1 sequence (whole entry)
Nature of the data set: Binding affinity to menin (unknown origin) incubated for 1 hr by fluorescence polarization-based competitive binding assay. (In general: Polarisation of emitted light reports the rotation of a fluorescent probe.)

Data set [9] deals with MOLM-13. In words: Anti-proliferative activity against human MOLM-13 cells harboring MLL/AF9 fusion protein assessed as cell growth inhibition measured after 4 days by Cell Titre Glo Luminescent Cell viability assay. The format is functional, cell-based. The note with it: MOLM-13, 96 h.
In data set [10] the target is T1, Menin (Homo sapiens). In words: Binding affinity to recombinant human menin protein assessed as covalent complex formation measured after overnight incubation by LC/MS analysis. Also noted: concentration or dose not given beside the values.

As to `COC(=O)N[C@H]1CCC[C@@H]1[C@](CN1CCC1)(c1cccc(F)c1)C1CCN(CC2CN(c3ccc(S(=O)(=O)C4CC4)cc3)C2)CC1`, in data set [1], the concentration at 3 h came out at 735 ng/mL. Moreover, the concentration at 1 h in [2] came to 624 ng/mL. The compound further showed a concentration at 6 h in [3] of 928 ng/mL.
Turning to `COC(=O)N[C@H]1CCC[C@@H]1[C@](CN1CCC1)(c1cccc(F)c1)C1CCN(CC2(OC)CN(c3ccc(S(=O)(=O)C4CN(C(=O)/C=C/CN(C)C)C4)cc3)C2)CC1`, the Activity in [4] was found to be 36.9%; in [5], 85.4%; in data set [6], 83.4%; in data set [10], 90.9%. Besides, the IC50 in [7] was 2.3 nM; in [8], 2.7 nM; in [9], 49.7 nM.
`C=CC(=O)N1C[C@H]2C[C@@H]1CN2S(=O)(=O)c1ccc(N2CC(CN3CCC([C@@](CN4CCC4)(c4cccc(F)c4)[C@H]4CCC[C@@H]4NC(=O)OC)CC3)(OC)C2)cc1`: the Activity in data set [4] came out at 0%; in data set [5] it was 0%; in data set [6], 0%; in data set [10] it was 45.1%. The IC50 in data set [7] was 436 nM; in [9] it was 504 nM.
In the case of `COC(=O)N[C@H]1CCC[C@@H]1[C@](CN)(c1cccc(F)c1)C1CCN(CC2CN(c3ccc(S(=O)(=O)C4CC4)cc3)C2)CC1`, the IC50 was 192 nM in data set [7] and 553 nM in data set [9].
On to `C=CC(=O)N1CC(S(=O)(=O)c2ccc(N3CC(CN4CCC([C@@](CN5CCC5)(c5cccc(F)c5)[C@H]5CCC[C@@H]5NC(=O)OC)CC4)(OC)C3)cc2)C1`, for which the Activity in [4] stood at 24.1%; in [5], 59.4%; in data set [6], 40.9%; in data set [10], 81.5%. For the same compound, the figures for the IC50 in data set [7] and in data set [9] were 112 nM and 402 nM, respectively.
Take `COC(=O)N[C@H]1CCC[C@@H]1[C@](CN1CCC1)(c1cccc(F)c1)C1CCN(CC2(OC)CN(c3ccc(S(=O)(=O)C4CC4)cc3)C2)CC1`: in data set [1], the concentration at 3 h came out at 5750 ng/mL. In addition, in data set [2], the concentration at 1 h turned out to be 8260 ng/mL. For the same compound, the concentration at 6 h in data set [3] amounted to 2200 ng/mL.
In the case of `COC(=O)N[C@H]1CCC[C@@H]1[C@](CN1CCC1)(c1cccc(F)c1)C1CCN(CC2(C(=O)OC)CN(c3ccc(S(=O)(=O)C4CC4)cc3)C2)CC1`, the figures for the IC50 in [7] and in data set [9] were greater than 1000 nM and greater than 10000 nM, respectively.
As to `C=CC(=O)N1CCC[C@@H](S(=O)(=O)c2ccc(N3CC(CN4CCC([C@@](CN5CCC5)(c5cccc(F)c5)[C@H]5CCC[C@@H]5NC(=O)OC)CC4)(OC)C3)cc2)C1`, the Activity in data set [4] worked out at 9.8%; in [5] it was 40.5%; in [6] it was 22.6%; in [10], 90%. Also, the IC50 in data set [7] amounted to 74 nM; in data set [8], 3.7 nM; in [9] it was 188 nM.
In the case of `C=CC(=O)N1CCC[C@H](S(=O)(=O)c2ccc(N3CC(CN4CCC([C@@](CN5CCC5)(c5cccc(F)c5)[C@H]5CCC[C@@H]5NC(=O)OC)CC4)(OC)C3)cc2)C1`, the Activity in data set [4] was found to be 8.8%; in data set [5] it was 37.4%; in data set [6] it was 27.9%; in [10], 93.1%. For the same compound, the results for the IC50 in data set [7], in data set [8] and in data set [9] were 77 nM, 3 nM and 196 nM, respectively.
As for `C=CC(=O)N1CCC(S(=O)(=O)c2ccc(N3CC(CN4CCC([C@@](CN5CCC5)(c5cccc(F)c5)[C@H]5CCC[C@@H]5NC(=O)OC)CC4)(OC)C3)cc2)CC1`, the Activity in [4] turned out to be 0%; in data set [5], 0%; in [6] it was 0%; in data set [10], 27%. Also, the IC50 in data set [7] was determined as 156 nM; in data set [8], 3.8 nM; in [9], 594 nM.
